High-throughput results: PubChem, several laboratories
This is a sample that favours compounds with a hit; in the whole collection about 3.3% have one here.
PMI activator: activators of human phosphomannose isomerase. P34949. purified human PMI, coupled resazurin fluorescence, 20 min; hits give high values; 1 = vehicle control, 0 substrate-free wells. activation factor at 20 µM. actives 0.005% (n = 190,000);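 active = activation factor of 2 or more at 20 µM, relative to plate controls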
KCC2 mod: KCC2 (human) Cl- transport modulation | B-score of Tl+ flux slope (higher = more flux/activation; lower = inhibition) at 10 µM | actives 2.2% (n = 190,000) | Q9H2X9 | KCC2 cells, thallium flux FluoZin-2 fluorescence;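 active = thallium flux slope and its plate-corrected score both differing from the plate sample mean at a set confidence after two filtering rounds, in either direction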;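 note: slope of fluorescence scaled to starting intensity during 10 to 20 s after thallium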
ABCB1 block: inhibitors of human ABCB1 transporter, ABCG2 counter-screen | P08183 | CCRF-Adr cells, JC-1 efflux, flow cytometry | inhibition, % at 6.6 µM | actives 0.067% (n = 190,000) | AID 1326; in the data active = inhibition above about 40%;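 note: 0% = vehicle and 100% = reference inhibitor; higher value means more JC-1 retained so stronger ABCB1 efflux block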
ROMK mod: modulators of human ROMK potassium channel; P48048; B-score at 10 µM; AID 1918; Tet-inducible ROMK, thallium flux fluorescence; actives lie on both sides; actives 2% (n = 130,000);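 active = signal ratio slope over the read window, or its plate-corrected B-score, at least 3 SD from the plate mean, either direction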;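 note: B-score of the F/F0 ratio slope over 7 to 12 s after thallium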
PMI act hi M6P: activators of human phosphomannose isomerase at near-saturating mannose 6-phosphate | P34949 | coupled PMI enzyme assay, resazurin fluorescence, 20 min; hits give high values; 1 = untreated enzyme, 0 = substrate-free blank | activation factor at 20 µM | actives 0.34% (n = 190,000);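 active = activation factor of 2 or more at 20 µM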
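Test system: Human PMI in coupled enzyme assay | Input: 15 ng/mL PMI | Medium: HEPES-buffered pH 7.4 with magnesium and detergent | Compound: One concentration, 20 µM, in 1% DMSO | Incubation: Enzyme reaction with compound 20 min at room temperature | Detection: Diaphorase-driven resazurin-to-resorufin fluorescence, excitation 544, emission 590 nm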
ABCG2 inh: inhibitors of human ABCG2 transporter, ABCB1 counter-screen. IgMXP3 cells, JC-1 efflux, flow cytometry. inhibition, % at 6.6 µM. actives 0.1% (n = 190,000). AID 1325;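 active = inhibition above 80%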;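 note: 0% = DMSO and 100% = nicardipine control wells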
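Assay system – ABCG2 IgMXP3 and barcoded ABCB1 CCRF-Adr cell mix · Input – 3 million cells/mL in well · Reagent – JC-1 fluorescent substrate · Compound – single test compound dose, 6.6 µM final · Timing – 10 min exposure at 25 °C with rotation, no wash · Detection – flow cytometry of retained JC-1 fluorescence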
KCC2 secondary: KCC2 (human) modulation, secondary assay; normalised thallium flux (F/F0 slope) at 10 µM; actives 15% (n = 3,700); HEK293-KCC2, thallium flux, FluoZin2 fluorescence; hits give high values; shares compounds with KCC2 mod; AID 1713;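 active = thallium flux slope above the same plate's solvent-only control mean plus 3 SD; inconclusive = the two replicate wells disagree; inactive = no significant difference from solvent-only control wells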
KCC2 bumet counter: thallium flux despite bumetanide block in KCC2 cells, secondary assay 3. AID 1714. shares compounds with KCC2 mod. actives 49% (n = 3,700). normalized thallium flux at 10 µM. HEK293-KCC2 + bumetanide/ouabain, thallium flux FluoZin2; hits give high values;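 active = thallium entry rate above the same plate's blocked-transporter control wells by more than 3 SD; inconclusive = the two repeat wells disagree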;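 note: raw slope of fluorescence over initial fluorescence between 10 and 20 s after thallium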
KCC2 secondary2: confirmation of human KCC2 transport modulators; normalized thallium flux at 10 µM; shares compounds with KCC2 mod; HEK293-KCC2, thallium flux FluoZin2 fluorescence; actives lie on both sides; F/F0 rise rate, 10–20 s post-thallium; actives 23% (n = 3,700); AID 1715;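 active = thallium flux slope more than 3 SD above or below the plate's solvent-only control mean, mostly below; inconclusive = the two repeat wells disagreed; inactive = no significant shift from solvent-only controls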;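 note: raw slope with 0.1% DMSO as baseline and bumetanide as block control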
HEK293 Tl flux: acts in parental HEK cells, KCC2 counter-screen; shares compounds with KCC2 mod; HEK293 parental cells, thallium flux FluoZin2, ouabain; baseline-ratio fluorescence slope, 10–20 s after thallium; thallium flux rate (normalised fluorescence) at 10 µM; actives 46% (n = 3,700); AID 1716;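 active = thallium flux rate significantly above the same plate's solvent-only control wells, beyond their mean plus 3 SD; inconclusive = the two replicate wells gave conflicting results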
KCC2 retest ouab: confirmation of human KCC2 modulators with ouabain. shares compounds with KCC2 mod. HEK293-KCC2, thallium flux FluoZin2 fluorescence; bidirectional: low = inhibitor, high = activator. raw Tl+ flux slope (below DMSO = inhibition, above = activation) at 10 µM. actives 48% (n = 3,700). AID 1717;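 active = thallium flux slope beyond 3 SD from same-plate DMSO control mean in most replicates, usually higher, sometimes lower; inconclusive = repeat tests gave conflicting results; inactive = no significant difference from controls in most replicates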;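 note: slope of initial-normalized fluorescence between seconds 10 and 20 after thallium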
HEK293 Tl flux2: parental HEK flux effect, counter-screen 2 | shares compounds with KCC2 mod | HEK293 parental, thallium flux FluoZin-2 fluorescence slope | thallium flux slope at 10 µM | actives 33% (n = 3,700) | AID 1718;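 active = thallium flux slope above the same plate's solvent-control mean plus 3 SD in both duplicate wells; inconclusive = duplicate wells that disagreed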;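 note: run without ouabain in cells lacking the KCC2 cotransporter; slope of fluorescence scaled to its starting value between 10 and 20 s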
Numbers without * were called inactive; ? = inconclusive; · = no result shown.

SMILES	PMI activator	KCC2 mod	ABCB1 block	ROMK mod	PMI act hi M6P	ABCG2 inh	KCC2 secondary	KCC2 bumet counter	KCC2 secondary2	HEK293 Tl flux	KCC2 retest ouab	HEK293 Tl flux2
Cc1cc(C)c(NC(=O)c2ccc(CNS(=O)(=O)c3cc(C(F)(F)F)ccc3Cl)cc2)c(C)c1	0.8	-0.83	1	·	1	8	·	·	·	·	·	·
Oc1c(Cl)cc(Cl)cc1/C=N/Nc1ncc(Br)cn1	1.2	0.13	1	0.094	1.2	4	·	·	·	·	·	·
CCOc1ccc(N2C(=O)C3Sc4[nH]c(=O)sc4C(/C=C/c4ccccc4)C3C2=O)cc1 (centres undefined)	0.8	-5.6*	0	-0.43	0.9	-2	0.0067	?	0.019*	0.0083	0.015*	0.011
COc1ccc(C(=O)Nc2cc(C(C)=O)c(C)oc2=O)cc1	1.6	0.78	0	0.9	1.6	3	·	·	·	·	·	·
CCn1cc(C(=O)NCCCN2CCN(C)CC2)c(=O)c2cc(S(=O)(=O)N3CCc4ccccc4C3)ccc21	1	0.35	0	-0.41	1	0	·	·	·	·	·	·
CCOc1ccc(C(=O)Nc2ccc3c(c2)OCCO3)cc1OC	0.9	-0.6	0	·	0.9	3	·	·	·	·	·	·
Cc1nc(NC(=O)/C=C/c2ccccc2)n[nH]1	0.9	-0.19	0	-0.013	1.1	4	·	·	·	·	·	·
CCc1ccccc1N1C(=O)[C@@H]2Cc3ccccc3CN2C1=O	·	-1.4	·	·	·	·	·	·	·	·	·	·
Oc1ccc(-c2csc(NCc3ccco3)n2)cc1	0.8	·	0	-0.045	0.9	2	0.0086	0.0046	0.032	0.0056*	0.016*	0.0087
CCOP(=O)(c1ccc(N(C)C)cc1)C(O)c1ccccc1 (centres undefined)	1.1	0.13	0	-0.24	1.1	0	·	·	·	·	·	·
Cn1c(NNC(=O)c2cccc3ccccc23)cc(=O)n(C)c1=O	1	0.88	0	·	0.8	0	·	·	·	·	·	·
S=c1[nH]nc(-c2ccccc2)c2ccccc12	1.2	·	0	0.11	1.1	1	·	·	·	·	·	·
CCN(CC)S(=O)(=O)c1cccc(C(=O)N[C@H](C(=O)NCc2ccc(Cl)cc2)C(C)C)c1	0.8	0.55	2	-2.4	0.9	5	·	·	·	·	·	·
C(=N\Nc1nc(-c2ccccc2)cs1)/c1cccnc1	0.9	-3.6*	0	·	0.9	17	0.0056	0.0051	0.025*	0.0072	0.016*	0.01
Cc1nc2ccccc2c2c1C(=O)N(C1CCCCCCC1)C2=O	1	-4.8*	1	·	1	8	0.01	?	0.033	0.0076	0.022	0.01
CC(=O)Nc1ccc(NC(=O)c2ccc(CSc3ccccc3)o2)cc1	1	-4.1*	0	-0.51	1.1	2	0.0062	0.0072	0.025*	0.0071	0.015*	?
COc1cc(NC(=S)NCCC(c2ccccc2)c2ccccc2)c(OC)cc1Cl	0.8	-0.51	1	-0.2	0.8	15	·	·	·	·	·	·
O=C1OC(c2cccs2)=N/C1=C\c1ccc(-c2ccccc2Cl)o1	0.9	·	0	·	1.1	-4	0.0059	0.0045	0.028	0.0049*	?	0.0088
CC(C)(C)/C(O)=C(/C#N)c1nc2ccccc2[nH]1	1.1	·	0	-1.7	1.1	1	·	·	·	·	·	·
N#CC1(c2ccccc2)CCCN1C(=O)c1ccc(Br)o1 (centres undefined)	1	-1.5	0	·	1.1	0	·	·	·	·	·	·
N#Cc1c(-c2c(Cl)cccc2Cl)noc1/C=C/Nc1ccc(C(=O)O)cc1	1	-5.8*	0	-1.4	1	0	0.0066	0.0045	0.025*	?	0.013*	0.0097
COc1ccc(C2=NOC3(CC(=O)N(c4ccc(F)cc4)C3=O)C2)cc1 (centres undefined)	·	0.12	·	·	·	·	·	·	·	·	·	·
CN(C)/C=N/c1c(C#N)cnn1-c1ccccc1	1.1	·	0	0.082	1	1	·	·	·	·	·	·
[O-][n+]1cccc2c(Br)cc(Br)c(O)c21	1.1	29*	-1	-0.31	0.8	-1	0.0071	0.073*	0.047*	0.047*	0.064*	0.034*
COc1ccc(C2=NN(S(C)(=O)=O)C(c3cccs3)C2)cc1OC (centres undefined)	1	-0.51	1	-0.48	1	2	·	·	·	·	·	·
SMILES	PMI activator	KCC2 mod	ABCB1 block	ROMK mod	PMI act hi M6P	ABCG2 inh	KCC2 secondary	KCC2 bumet counter	KCC2 secondary2	HEK293 Tl flux	KCC2 retest ouab	HEK293 Tl flux2
CCN1CCN(C(c2ccccc2)c2nnnn2Cc2ccccc2)CC1 (centres undefined)	1.3	-4.9*	0	-0.29	1.4	2	0.014	0.0052	0.03	0.0073	0.016	0.0091
Brc1ccc(CSc2nnc(-c3cnccn3)n2Cc2ccco2)cc1	0.9	-4.3*	0	0.62	0.9	4	0.015	0.0033	0.027	0.005*	0.013*	0.0093
O=C(c1ccccn1)N1CC=C(c2ccccc2)CC1	1.4	1.2	0	-0.25	1	0	·	·	·	·	·	·
O=C(O)c1cc(-c2ccc(/C=N/N3C(=O)C4C5C=CC(CC5)C4C3=O)o2)ccc1Cl (centres undefined)	1	-9.7*	0	0.79	0.9	0	0.0086	?	0.03	0.007	0.035	0.0095
Cc1ccc(CNC(=O)c2ccc(N3CCCC3=O)cc2)cc1	0.9	-4.3*	1	·	0.9	4	0.016	0.0046	0.029	0.0074	0.017	0.011
CCC(CC)C1C(C#N)=C(N)Oc2n[nH]c(-c3ccccc3)c21 (centres undefined)	0.8	·	·	-0.37	0.8	·	·	·	·	·	·	·
Cc1cccc(C)c1Nc1nnc(SCC(=O)NC(=O)c2cccn2C)s1	0.9	-4.7*	0	-0.057	0.7	8	0.0071	0.0048	0.028	0.0047*	0.014*	0.0082
CN(C)c1ccc(NC(=O)c2sc(SCC(=O)Nc3nccs3)nc2N)cc1	0.9	14*	0	-0.15	0.9	1	0.0061	0.013*	0.034	0.012*	?	0.014*
CC(Cc1cccs1)NC(=S)Nc1ccc(Cl)cc1 (centres undefined)	1	-2.1	0	-0.32	0.9	2	·	·	·	·	·	·
